Reference: ChEMBL document CHEMBL1137611, “Toward potent ghrelin receptor ligands based on trisubstituted 1,2,4-triazole structure. 2. Synthesis and pharmacological in vitro and in vivo evaluations” (J Med Chem, 2007)

Experiments:
[1] = target: T1, Growth hormone secretagogue receptor type 1 (Homo sapiens, UniProt Q92847); test: Activity at human GHS1a receptor expressed in CHO cells assessed as accumulation of intracellular calcium level at 10 uM relative to ghrelin; format: functional, cell-based
Summary of the method: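 CHO cells transiently electroporated with hGHS-R1a, loaded 24 h later with 1 μM Fluo-4AM (1 h, 37 °C, dark), then de-esterified 30 min at room temperature. Fluorescence (ex 485/em 525 nm) recorded over 60 s, compound at 10 μM added at 15 s. Triplicates, at least two independent experiments. Response expressed as percent of maximum with 0.1 μM ghrelin.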

[2] = target: T1, Growth hormone secretagogue receptor type 1; test: Agonist activity at human GHS1a receptor expressed in CHO cells assessed as accumulation of intracellular calcium level; format: functional, cell-based
Summary of the method: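 Fluo-4AM calcium assay in CHO cells transiently expressing hGHS-R1a. Fluorescence recorded at ex 485/em 525 nm over 60 s after automated addition of increasing agonist concentrations. EC50 taken from the dose-response curve.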

Rattus norvegicus [3] = organism: Rattus norvegicus; test: Effect on cumulative food intake per 100 g body weight of Sprague-Dawley rat at 160 ug after 2 hrs; format: functional
Summary of the method: (§1)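 Young-adult male rats (125–150 g), singly housed, acclimated 1 week and trained daily for a further week. Test compound given sc at 160 μg/kg mid-morning, then returned to cages with a known amount of chow. Cumulative intake recorded at 2 or 6 h as g food/100 g body weight.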

Rattus norvegicus [4] = organism: Rattus norvegicus; test: Inhibition of hexarelin-stimulated cumulative food intake per 100 g body weight of Sprague-Dawley rat at 160 ug after 2 hrs; format: functional
Summary of the method: (§2)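 Young-adult male rats (125–150 g), singly housed, acclimated and trained. Compound given sc at time −10 min (0, 20, 80, 160 or 320 μg/kg), then hexarelin 80 μg/kg sc at time 0. Rats returned to home cages with a known amount of chow. Cumulative intake recorded as g food/100 g body weight at 2 h and 6 h.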

Rattus norvegicus [5] = organism: Rattus norvegicus; test: Effect on cumulative food intake per 100 g body weight of Sprague-Dawley rat at 160 ug after 6 hrs; format: functional; summary of the method: as §1
Rattus norvegicus [6] = organism: Rattus norvegicus; test: Inhibition of hexarelin-stimulated cumulative food intake per 100 g body weight of Sprague-Dawley rat at 160 ug after 6 hrs; format: functional; summary of the method: as §2
Rattus norvegicus [7] = test: Inhibition of growth hormone secretion in infant Sprague-Dawley rat at 160 ug/kg, sc; format: functional
Summary of the method: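 Male 10-day-old pups (~25 g), separated from dams 1 h before testing, groups of eight. Dosed sc with vehicle (DMSO, final 1:300), compound 160 μg/kg, or compound 10 min before hexarelin 80 μg/kg sc. Decapitated 15 min later; plasma GH measured by rat GH enzyme immunoassay and expressed as ng/mL against the NIDDK-rGH-RP-2 standard.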

[8] = target: T1, Growth hormone secretagogue receptor type 1; test: Antagonist activity at human GHS1a receptor expressed in CHO cells assessed as accumulation of intracellular calcium level; format: functional, cell-based
[9] = target: T1, Growth hormone secretagogue receptor type 1; test: Displacement of [125I]His9-ghrelin from human cloned GHS1a receptor expressed in LLC PK1 cells; format: cell-based
Rattus norvegicus [10] = test: Inhibition of hexarelin-stimulated cumulative food intake per 100 g body weight of Sprague-Dawley rat at 80 ug/kg; format: functional; summary of the method: as §2
Rattus norvegicus [11] = test: Inhibition of hexarelin-stimulated cumulative food intake per 100 g body weight of Sprague-Dawley rat at 320 ug/kg; format: functional; summary of the method: as §2
Rattus norvegicus [12] = test: Inhibition of hexarelin-stimulated cumulative food intake per 100 g body weight of Sprague-Dawley rat at 20 ug/kg; format: functional; summary of the method: as §2

T1 sequence (Q92847 whole entry): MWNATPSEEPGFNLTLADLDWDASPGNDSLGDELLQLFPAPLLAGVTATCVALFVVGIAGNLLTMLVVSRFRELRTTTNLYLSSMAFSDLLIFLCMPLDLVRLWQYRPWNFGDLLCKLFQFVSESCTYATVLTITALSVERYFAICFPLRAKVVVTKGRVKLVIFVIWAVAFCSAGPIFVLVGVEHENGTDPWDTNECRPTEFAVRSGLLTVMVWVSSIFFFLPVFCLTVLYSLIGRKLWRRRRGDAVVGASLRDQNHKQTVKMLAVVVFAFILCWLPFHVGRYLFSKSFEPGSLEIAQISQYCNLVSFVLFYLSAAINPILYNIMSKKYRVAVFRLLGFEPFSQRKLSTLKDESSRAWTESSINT

## COc1ccc(Cn2c(CCc3ccccc3)nnc2[C@@H](Cc2c[nH]c3ccccc23)NCCN)c(OC)c1
[1]
  Activity: 59%
[2]
  EC50: 0.279 µM

## COc1ccc(Cn2c(CCc3c[nH]c4ccccc34)nnc2[C@@H](Cc2c[nH]c3ccccc23)NC(=O)C2CCNCC2)c(OC)c1
[1]
  Activity: 77%
[2]
  EC50: 0.0006 µM
Rattus norvegicus [3]
  Activity: 0.01 g
Rattus norvegicus [4]
  Activity: 0.11 g
Rattus norvegicus [5]
  Activity: 0.01 g
Rattus norvegicus [6]
  Activity: 0.86 g

## COc1ccc(Cn2c(CCc3ccccc3)nnc2[C@@H](Cc2c[nH]c3ccccc23)NC(=O)[C@H]2CCCCN2)cc1
[1]
  Activity: 7%
Rattus norvegicus [3]
  Activity: 0.01 g
Rattus norvegicus [4]
  Activity: 0.85 g
Rattus norvegicus [5]
  Activity: 0.01 g
Rattus norvegicus [6]
  Activity: 1.07 g
Rattus norvegicus [7]
  Activity: 6.09 ng/mL

## COc1ccc(Cn2c(CCc3c[nH]c4ccccc34)nnc2[C@@H](Cc2c[nH]c3ccccc23)NC(=O)[C@@H]2CCCN2)cc1
[1]
  Activity: 2%
Rattus norvegicus [3]
  Activity: 0.05 g
Rattus norvegicus [4]
  Activity: 0.44 g
Rattus norvegicus [5]
  Activity: 0.2 g
Rattus norvegicus [6]
  Activity: 0.48 g
[8]
  Kb: 0.006 µM

## O=C(N[C@H](Cc1c[nH]c2ccccc12)c1nnc(CCc2c[nH]c3ccccc23)n1Cc1ccccc1)[C@H]1CCCNC1
[1]
  Activity: 50%
[2]
  EC50: 0.0099 µM
Rattus norvegicus [3]
  Activity: 0.52 g
Rattus norvegicus [4]
  Activity: 0.16 g
[9]
  IC50: 0.013 µM
Rattus norvegicus [5]
  Activity: 0.6 g
Rattus norvegicus [6]
  Activity: 0.62 g

## CC(C)(N)C(=O)N[C@H](Cc1c[nH]c2ccccc12)c1nnc(CCc2c[nH]c3ccccc23)n1Cc1ccccc1
[1]
  Activity: 73%

## COc1ccc(Cn2c(CCc3c[nH]c4ccccc34)nnc2[C@@H](Cc2c[nH]c3ccccc23)NC(=O)[C@H]2CCCCN2)cc1
[1]
  Activity: 0%
Rattus norvegicus [3]
  Activity: 0.04 g
Rattus norvegicus [4]
  Activity: 1.25 g
Rattus norvegicus [5]
  Activity: 0.06 g
Rattus norvegicus [6]
  Activity: 1.68 g
[8]
  Kb: 0.008 µM

## CCc1ccc(Cn2c(CCc3ccccc3)nnc2[C@@H](Cc2c[nH]c3ccccc23)NC(=O)[C@H]2CCCNC2)cc1
[1]
  Activity: 11%
[9]
  IC50: 0.13 µM

## COc1ccc(Cn2c(CCc3c[nH]c4ccccc34)nnc2[C@@H](Cc2c[nH]c3ccccc23)NC(=O)CN)c(OC)c1
[1]
  Activity: 0%
Rattus norvegicus [3]
  Activity: 0.01 g
Rattus norvegicus [4]
  Activity: 0.39 g
Rattus norvegicus [5]
  Activity: 0.01 g
Rattus norvegicus [6]
  Activity: 0.74 g
[8]
  Kb: 0.027 µM

## COc1ccc(Cn2c(CCc3ccccc3)nnc2[C@@H](Cc2c[nH]c3ccccc23)NC(=O)[C@@H]2CCCNC2)cc1
[1]
  Activity: 89%
[2]
  EC50: 0.036 µM

## Cc1ncccc1-n1c(CCc2ccccc2)nnc1[C@@H](Cc1c[nH]c2ccccc12)NC(=O)C1CCNCC1
[1]
  Activity: 78%
[9]
  IC50: > 1 µM

## COc1ccc(Cn2c(CCc3c[nH]c4ccccc34)nnc2[C@@H](Cc2c[nH]c3ccccc23)NC(=O)[C@H]2CCCNC2)c(OC)c1
[1]
  Activity: 48%
[2]
  EC50: 0.0053 µM
Rattus norvegicus [3]
  Activity: 0.01 g
Rattus norvegicus [4]
  Activity: 0.33 g
[9]
  IC50: 0.0065 µM
Rattus norvegicus [5]
  Activity: 0.01 g
Rattus norvegicus [6]
  Activity: 0.65 g

## O=C(N[C@H](Cc1c[nH]c2ccccc12)c1nnc(CCc2c[nH]c3ccccc23)n1Cc1ccccc1)C1CCNCC1
[1]
  Activity: 75%
[2]
  EC50: 0.0054 µM
Rattus norvegicus [3]
  Activity: 0.01 g
Rattus norvegicus [4]
  Activity: 0.38 g
[9]
  IC50: 0.024 µM
Rattus norvegicus [5]
  Activity: 0.11 g
Rattus norvegicus [6]
  Activity: 0.6 g

## COc1ccc(Cn2c(CCc3c[nH]c4ccccc34)nnc2[C@@H](Cc2c[nH]c3ccccc23)NC(=O)[C@H]2CCCNC2)cc1
[1]
  Activity: 111%
[2]
  EC50: 0.0025 µM
Rattus norvegicus [3]
  Activity: 0.01 g
Rattus norvegicus [4]
  Activity: 0.62 g
Rattus norvegicus [5]
  Activity: 0.06 g
Rattus norvegicus [6]
  Activity: 0.76 g

## COc1ccc(Cn2c(CCc3ccccc3)nnc2[C@@H](Cc2c[nH]c3ccccc23)NC(=O)C2CCCCN2)cc1 (single isomer, unassigned)
[1]
  Activity: 3%
Rattus norvegicus [3]
  Activity: 0.01 g
Rattus norvegicus [4]
  Activity: 0.06 g
Rattus norvegicus [5]
  Activity: 0.01 g
Rattus norvegicus [6]
  Activity: 0.56 g

## COc1ccc(Cn2c(CCc3ccccc3)nnc2[C@@H](Cc2c[nH]c3ccccc23)NC(=O)[C@H]2CCCNC2)cc1
[1]
  Activity: 20%
[8]
  Kb: 0.01 µM

## CCc1ccc(-n2c(CCc3c[nH]c4ccccc34)nnc2[C@@H](Cc2c[nH]c3ccccc23)NC(=O)CN)cc1
[1]
  Activity: 4%
[9]
  IC50: > 1 µM

## CCc1ccc(-n2c(CCc3c[nH]c4ccccc34)nnc2[C@@H](Cc2c[nH]c3ccccc23)NC(=O)[C@@H]2CCCN2)cc1
[1]
  Activity: 5%
[9]
  IC50: 0.35 µM

## CCc1ccc(-n2c(CCc3c[nH]c4ccccc34)nnc2[C@@H](Cc2c[nH]c3ccccc23)NC(=O)C2CCNCC2)cc1
[1]
  Activity: 100%
[2]
  EC50: 0.015 µM
[9]
  IC50: 0.096 µM

## O=C(N[C@H](Cc1c[nH]c2ccccc12)c1nnc(CCc2c[nH]c3ccccc23)n1-c1ccccc1)C1CCNCC1
[1]
  Activity: 100%
[2]
  EC50: 0.0023 µM

## COc1ccc(Cn2c(CCc3ccccc3)nnc2[C@@H](Cc2c[nH]c3ccccc23)NC(=O)CN)c(OC)c1
[1]
  Activity: 0%
Rattus norvegicus [3]
  Activity: 0.01 g
Rattus norvegicus [4]
  Activity: 1.26 g
[9]
  IC50: 0.154 µM
Rattus norvegicus [5]
  Activity: 0.08 g
Rattus norvegicus [6]
  Activity: 1.48 g

## COc1ccc(Cn2c(CCc3c[nH]c4ccccc34)nnc2[C@@H](Cc2c[nH]c3ccccc23)NC(=O)C2CCNCC2)cc1
[1]
  Activity: 93%
[2]
  EC50: 0.003 µM
Rattus norvegicus [3]
  Activity: 0.01 g
Rattus norvegicus [4]
  Activity: 0.4 g
Rattus norvegicus [5]
  Activity: 0.37 g
Rattus norvegicus [6]
  Activity: 1.05 g

## COc1ccc(Cn2c(CCC3C=Nc4ccccc43)nnc2[C@@H](Cc2c[nH]c3ccccc23)NC(=O)CN)cc1 (stereo partly drawn)
[1]
  Activity: 2%
[9]
  IC50: 0.138 µM

## CCc1ccc(Cn2c(CCc3ccccc3)nnc2[C@@H](Cc2c[nH]c3ccccc23)NC(=O)CN)cc1
[1]
  Activity: 0%
Rattus norvegicus [3]
  Activity: 0.01 g
Rattus norvegicus [4]
  Activity: 0.79 g
[9]
  IC50: 0.759 µM
Rattus norvegicus [5]
  Activity: 0.03 g
Rattus norvegicus [6]
  Activity: 0.81 g

## COc1ccc(Cn2c(CCc3c[nH]c4ccccc34)nnc2[C@@H](Cc2c[nH]c3ccccc23)NC(=O)C(C)(C)N)cc1
[1]
  Activity: 9%
[8]
  Kb: 0.004 µM

## COc1ccc(Cn2c(CCc3ccccc3)nnc2[C@@H](Cc2c[nH]c3ccccc23)NC(=O)[C@@H]2CCCCN2)c(OC)c1
[1]
  Activity: 0%
[9]
  IC50: 0.134 µM

## COc1ccc(-n2c(CCc3ccccc3)nnc2[C@@H](Cc2c[nH]c3ccccc23)NC(=O)CN)c(OC)c1
[1]
  Activity: 27%
[9]
  IC50: > 1 µM

## NCC(=O)N[C@H](Cc1c[nH]c2ccccc12)c1nnc(CCc2ccccc2)n1-c1ccccc1
[1]
  Activity: 7%
[9]
  IC50: > 1 µM

## COc1ccc(Cn2c(CCc3ccccc3)nnc2[C@@H](Cc2c[nH]c3ccccc23)NC(=O)CN)cc1
Rattus norvegicus [10]
  Activity: 0.56 g
[1]
  Activity: 0%
Rattus norvegicus [11]
  Activity: 0.36 g
Rattus norvegicus [3]
  Activity: 0.01 g
Rattus norvegicus [12]
  Activity: 0.63 g
Rattus norvegicus [4]
  Activity: 0.01 g
Rattus norvegicus [5]
  Activity: 0.04 g
Rattus norvegicus [6]
  Activity: 0.28 g
Rattus norvegicus [7]
  Activity: 9.85 ng/mL

## CCc1ccc(Cn2c(CCc3ccccc3)nnc2[C@@H](Cc2c[nH]c3ccccc23)NC(=O)C2CCNCC2)cc1
[1]
  Activity: 101%
[2]
  EC50: 0.0077 µM
Rattus norvegicus [3]
  Activity: 0.03 g
Rattus norvegicus [4]
  Activity: 1.4 g
Rattus norvegicus [5]
  Activity: 0.35 g
Rattus norvegicus [6]
  Activity: 1.66 g

## COc1ccc(Cn2c(CCc3ccccc3)nnc2[C@@H](Cc2c[nH]c3ccccc23)NC(=O)[C@@H]2C[C@@H](O)CN2)cc1
[1]
  Activity: 87%
Rattus norvegicus [3]
  Activity: 0.01 g
Rattus norvegicus [4]
  Activity: 0.02 g
[9]
  IC50: 0.173 µM
Rattus norvegicus [5]
  Activity: 0.01 g
Rattus norvegicus [6]
  Activity: 0.35 g

## COc1ccc(Cn2c(CCc3c[nH]c4ccccc34)nnc2[C@@H](Cc2c[nH]c3ccccc23)NC(=O)[C@@H]2CCCN2)c(OC)c1
[1]
  Activity: 0%
[9]
  IC50: 0.0056 µM
[8]
  Kb: 0.011 µM

## COc1ccc(Cn2c(CCc3c[nH]c4ccccc34)nnc2[C@@H](Cc2c[nH]c3ccccc23)NC(=O)[C@H]2CCCN2)cc1
Rattus norvegicus [10]
  Activity: 0.15 g
[1]
  Activity: 7%
Rattus norvegicus [11]
  Activity: 0.58 g
Rattus norvegicus [3]
  Activity: 0.01 g
Rattus norvegicus [12]
  Activity: 0.17 g
Rattus norvegicus [4]
  Activity: 0.05 g
Rattus norvegicus [5]
  Activity: 0.03 g
Rattus norvegicus [6]
  Activity: 0.36 g
[8]
  Kb: 0.007 µM
